# ChEMBL document CHEMBL1138854, “Synthesis and antitumor activity of guanylhydrazones from 6-(2,4-dichloro-5-nitrophenyl)imidazo[2,1-b]thiazoles and 6-pyridylimidazo[2,1-b]thiazoles(1)” (2006)
# Several values for one entry are separate records, joined by “and”; a condition that tells them apart may be missing. Equal entries are not always repeated. Activity calls are given as the source filed them. No cut-off for these calls is given here.
# Experiments:
# [1] = Antitumor activity against colon cell lines of the NCI60 panel; assay type: functional; settings: Homo sapiens; for TGI: read-out: pTGI (converted)
# In short: (§1)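 Run by NCI in the 60-cell-line panel (details in Supporting Information). Highest concentration 10^-4 M unless noted (one case 10-2.6 M). Values expressed as -log molar concentration giving 50% growth inhibition (pGI50), total cytostasis (pTGI) or 50% cell kill (pLC50); only values >4.00 reported; mean graph midpoint is the calculated panel mean.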
# [2] = Antitumor activity against ovarian cell lines of the NCI60 panel; assay type: functional; settings: Homo sapiens; for TGI: read-out: pTGI (converted); in short: as §1
# [3] = Antitumor activity against leukemia cell lines of the NCI60 panel; assay type: functional; settings: Homo sapiens; for TGI: read-out: pTGI (converted); in short: as §1
# NSCLC = experiment: Antitumor activity against NSCLC cell lines of the NCI60 panel; assay type: functional; settings: Homo sapiens; for TGI: read-out: pTGI (converted); in short: as §1
# [4] = Antitumor activity against melanoma cell lines of the NCI60 panel; assay type: functional; settings: Homo sapiens; for TGI: read-out: pTGI (converted); in short: as §1
# [5] = Antitumor activity against prostate cell lines of the NCI60 panel; assay type: functional; settings: Homo sapiens; for TGI: read-out: pTGI (converted); in short: as §1
# [6] = biological target: T1, S-adenosylmethionine decarboxylase proenzyme (Homo sapiens) (UniProt P17707); experiment: Inhibition of SAMDC in HL60 cells by release of radioactive CO2 from [14C-carboxyl]S-adenosylmethionine; settings: HL-60
# T1 sequence (whole entry): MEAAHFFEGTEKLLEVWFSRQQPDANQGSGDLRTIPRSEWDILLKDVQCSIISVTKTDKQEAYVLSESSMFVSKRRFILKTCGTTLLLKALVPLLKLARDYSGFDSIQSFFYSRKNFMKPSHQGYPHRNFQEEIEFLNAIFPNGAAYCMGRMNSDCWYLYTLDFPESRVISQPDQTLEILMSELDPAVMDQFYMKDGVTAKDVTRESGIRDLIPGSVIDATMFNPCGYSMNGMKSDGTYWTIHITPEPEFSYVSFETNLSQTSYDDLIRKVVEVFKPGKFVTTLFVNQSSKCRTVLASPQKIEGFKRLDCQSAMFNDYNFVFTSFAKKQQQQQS
# [7] = Antitumor activity against renal cell lines of the NCI60 panel; assay type: functional, Homo sapiens; in short: as §1
# [8] = Antitumor activity against CNS cell lines of the NCI60 panel; assay type: functional; settings: Homo sapiens; for TGI: read-out: pTGI (converted); in short: as §1
# [9] = Antitumor activity against breast cell lines of the NCI60 panel; assay type: functional; settings: Homo sapiens; for TGI: read-out: pTGI (converted); in short: as §1
# HL-60 = experiment: Mitochondrial potential in HL60 cells assessed as decrease in ATP level at 0.5 uM; assay type: functional, cell-based; settings: Homo sapiens
Structure (SMILES),GI50 [1],TGI [1],GI50 [2],TGI [2],GI50 [3],TGI [3],GI50 (NSCLC),TGI (NSCLC),GI50 [4],TGI [4],GI50 [5],TGI [5],Activity [6],"GI50 ([7]; Homo sapiens, renal)",GI50 [8],TGI [8],GI50 [9],TGI [9],Activity (HL-60),also measured
N=C(N)N/N=C/c1c(-c2ccncc2)nc2sc(Cl)cn12,8.13 µM,27.5 µM,10.2 µM,20.9 µM,3.8 µM,11.7 µM,6.76 µM,17 µM,5.89 µM,13.8 µM,17.4 µM,33.1 µM,inactive,6.61 µM,7.76 µM,20 µM,13.2 µM,40.7 µM,inactive,
CCCc1cn2c(/C=N/NC(=N)N)c(-c3cc([N+](=O)[O-])c(Cl)cc3Cl)nc2s1,1.48 µM,2.75 µM,1.62 µM,3.02 µM,0.724 µM,1.95 µM,1.74 µM,3.24 µM,1.66 µM,3.09 µM,1.74 µM,3.39 µM,inactive,1.66 µM,1.66 µM,3.09 µM,1.74 µM,3.47 µM,inactive,"TGI ([7]; Homo sapiens, renal, read-out: pTGI (converted)): 3.09 µM"
CC(/C=N/NC(=N)N)=N\NC(=N)N [MITOGUAZONE],12.6 µM,501 µM,15.8 µM,316 µM,7.94 µM,631 µM,25.1 µM,316 µM,39.8 µM,316 µM,100 µM,1580 µM,,20 µM,20 µM,251 µM,15.8 µM,316 µM,,LC50 [7]: 501 µM and 2000 µM
N=C(N)N/N=C/c1c(-c2cc([N+](=O)[O-])c(Cl)cc2Cl)nc2sccn12,1.02 µM,2.14 µM,1.86 µM,3.55 µM,1.45 µM,4.27 µM,1.78 µM,3.47 µM,1.58 µM,3.02 µM,2.09 µM,,,2 µM,1.55 µM,3.47 µM,2.82 µM,6.03 µM,,
Cc1cn2c(/C=N/NC(=N)N)c(-c3ccccn3)nc2s1,8.13 µM,29.5 µM,17.4 µM,63.1 µM,3.63 µM,,10.2 µM,32.4 µM,9.77 µM,28.8 µM,7.94 µM,39.8 µM,,7.94 µM,8.13 µM,26.9 µM,8.91 µM,37.2 µM,,
